System: dogs with compensated CHF caused by MMVD
Assay: Urine output
Type: in vivo, dog
Summary of the method: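 Crossover design in 7 male dogs with ACVIM stage C CHF from MMVD, treated in fixed order with a 2-week washout. Baseline UOP was measured at the end of a 1-h control period. […] UOP was log-transformed and analysed by linear mixed modelling (REML, least square differences).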

SMILES: NS(=O)(=O)c1cc(C(=O)O)c(NCc2ccco2)cc1Cl [FRUS, furosemide]
- increase in median UOP compared to baseline at maximal effect (1 hour after treatment, median of 7 dogs): 1246%
- change in urine output (UOP) from baseline (BNP 5 μg/kg SC, FRUS 2 mg/kg SC, or both, 1, 2, 3 hours, 7 dogs): increased significantly
- time after treatment of maximal effect on UOP (furosemide 2 mg/kg SC with or without BNP 5 μg/kg SC): 1 h

— paper PMC6430907 (Journal of Veterinary Internal Medicine, 2019)
